Test results published in ChEMBL document CHEMBL1811760, “Structure-activity relationships of C-17-substituted estratriene-3-O-sulfamates as anticancer agents” (J Med Chem, 2011).
The source made the active and inactive calls. The rule behind the calls is not given here.

How the values were obtained:
DU-145 = test: Antiproliferative activity against human DU145 cells after 96 hrs by WST1 assay; format: functional; details: DU-145, 96 h
Procedure, shortened: (§1)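 Cells were grown in RPMI-1640 with 10% FBS at 37 °C in 5% CO2, then seeded at 5000 cells/well. They were exposed to compound at 10^-9–10^-4 M or vehicle for 96 h. Live cells were read by WST-1 and expressed as percent of mean control, from which GI50 was calculated. Runs were done in triplicate.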

MCF7 = test: Antiproliferative activity against estrogen-positive human MCF7 cells; format: functional
HOP-62 = test: Growth inhibition of human HOP62 cells; format: functional
HCT-116 = test: Growth inhibition of human HCT116 cells; format: functional
SF-539 = test: Growth inhibition of human SF539 cells; format: functional
UACC-62 = test: Growth inhibition of human UACC62 cells; format: functional
OVCAR-3 = test: Growth inhibition of human OVCAR3 cells; format: functional
SN12C = test: Growth inhibition of human SN12C cells; format: functional
[1] = Growth inhibition of human NCI60 cells; format: functional
MDA-MB-231 = test: Antiproliferative activity against estrogen-negative human MDA-MB-231 cells after 96 hrs by WST1 assay; format: functional; details: MDA-MB-231, 96 h; procedure, shortened: as §1
Mus musculus [2] = test: Antiangiogenic activity in Matrigel plug implanted C57BL/6J mouse assessed as inhibition of bFGF-induced angiogenesis at 10 mg/kg, po administered 24 hrs after implantation for 4 days measured by FITC-conjugated dextran staining based fluorimetry; format: functional, organism-based; design: dose 10 mg/kg
Procedure, shortened: (§2)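 Female C57BL/6J mice (6–8 weeks) were injected subcutaneously in the flanks with 0.5 mL ice-cold Matrigel plus 500 ng bFGF. Oral dosing in vehicle (10% THF, 90% PG) ran daily for 4 days, starting 24 h after Matrigel. Groups had five mice. FITC-dextran (0.1 mL of 0.25 mg/mL) was given iv and mice killed 20 min later. Plugs were digested in Dispase 16 h at 37 °C, and supernatant fluorescence read at ex 480/em 520 nm against a FITC-dextran standard curve.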

Mus musculus [3] = test: Antiangiogenic activity in Matrigel plug implanted C57BL/6J mouse assessed as inhibition of bFGF-induced angiogenesis at 20 mg/kg, po administered 24 hrs after implantation for 4 days measured by FITC-conjugated dextran staining based fluorimetry; format: functional, organism-based; design: dose 20 mg/kg; procedure, shortened: as §2
[4] = Toxicity in ip dosed athymic nude mouse administered as single dose; format: organism-based; details: in vivo
Procedure, shortened: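 Preliminary toxicology run at the NCI in female athymic nude mice. Each mouse received a single ip dose, at doses up to 400 mg/kg. The compound was formulated in 10% DMSO in saline/Tween 80.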

| GI50 (DU-145) [nM] | GI50 (MCF7) [nM] | GI50 (HCT-116) [nM] | GI50 (OVCAR-3) [nM] | GI50 (MDA-MB-231) [nM] | Structure (SMILES) | GI50 (HOP-62) [nM] | GI50 (SF-539) [nM] | GI50 (UACC-62) [nM] | GI50 (SN12C) [nM] | GI50 [1] [nM] | also measured |
| --- | --- | --- | --- | --- | --- | --- | --- | --- | --- | --- | --- |
| 60000 | – | – | – | – | CCc1cc2c(cc1O)CC[C@@H]1[C@@H]2CC[C@]2(C)[C@@H](CC(F)F)CC[C@@H]12 | – | – | – | – | – | – |
| – | 4190 | 350 | 220 | – | CCOC(=O)C[C@H]1CC[C@H]2[C@@H]3CCc4cc(OS(N)(=O)=O)c(CC)cc4[C@H]3CC[C@]12C | 590 | 220 | 450 | 630 | 520 | – |
| 330 | – | 22 | < 10 | 530 | CCc1cc2c(cc1OS(N)(=O)=O)CC[C@@H]1[C@@H]2CC[C@]2(C)[C@@H](COC)CC[C@@H]12 | 45 | < 10 | – | 72 | 42 | – |
| – | 2520 | – | – | – | CCc1cc2c(cc1O)CC[C@@H]1[C@@H]2CC[C@]2(C)[C@@H](CCO)CC[C@@H]12 | – | – | – | – | – | – |
| – | 770 | – | – | – | CCc1cc2c(cc1O)CC[C@@H]1[C@@H]2CC[C@]2(C)/C(=C/CO)CC[C@@H]12 | – | – | – | – | – | – |
| 1810 | – | 2820 | 3470 | – | CCc1cc2c(cc1OS(N)(=O)=O)CC[C@@H]1[C@@H]2CC[C@]2(C)[C@@H](CC(F)F)CC[C@@H]12 | 3890 | 1950 | 4900 | 5370 | 3090 | – |
| – | 670 | – | – | – | CCc1cc2c(cc1O)CC[C@@H]1[C@@H]2CC[C@]2(C)/C(=C\CO)CC[C@@H]12 | – | – | – | – | – | – |
| 2090 | – | – | – | 2350 | COc1cc2c(cc1OS(N)(=O)=O)CC[C@@H]1[C@@H]2CC[C@]2(C)[C@@H](C/C(C)=N\O)CC[C@@H]12 | – | – | – | – | – | – |
| 140 | – | 25 | < 10 | 140 | COc1cc2c(cc1OS(N)(=O)=O)CC[C@@H]1[C@@H]2CC[C@]2(C)[C@@H](CC(C)O)CC[C@@H]12 (some centres undefined) | 48 | 23 | < 10 | 52 | 28 | – |
| – | – | – | < 10 | – | CCc1cc2c(cc1OS(N)(=O)=O)CC[C@@H]1[C@@H]2CC[C@]2(C)[C@@H](OS(N)(=O)=O)CC[C@@H]12 | < 10 | < 10 | < 10 | 28 | 18 | – |
| 89 | < 5 | < 10 | < 10 | 68 | COc1cc2c(cc1OS(N)(=O)=O)CC[C@@H]1[C@@H]2CC[C@]2(C)[C@@H](CC(C)=O)CC[C@@H]12 | < 10 | < 10 | < 10 | < 10 | 21 | Activity (Mus musculus [2]): Active; Activity (Mus musculus [3]): Active |
| 2000 | – | – | – | – | CCc1cc2c(cc1O)CC[C@@H]1[C@@H]2CC[C@]2(C)[C@@H](C(C)=O)CC[C@@H]12 | – | – | – | – | – | – |
| 10100 | – | – | – | 6300 | CCc1cc2c(cc1O)CC[C@@H]1[C@@H]2CC[C@]2(C)[C@@H](CO)CC[C@@H]12 | – | – | – | – | – | – |
| 25300 | – | – | – | 9200 | CCc1cc2c(cc1O)CC[C@@H]1[C@@H]2CC[C@]2(C)[C@@H](COC)CC[C@@H]12 | – | – | – | – | – | – |
| – | > 100000 | – | – | – | CCc1cc2c(cc1O)CC[C@@H]1[C@@H]2CC[C@]2(C)[C@@H](CC#N)CC[C@@H]12 | – | – | – | – | – | – |
| 780 | – | 3390 | 22900 | – | CCc1cc2c(cc1OS(N)(=O)=O)CC[C@@H]1[C@@H]2CC[C@]2(C)[C@@H](CCF)CC[C@@H]12 | 3720 | 5250 | 3890 | 7590 | 6310 | – |
| – | 26400 | – | – | – | CCOC(=O)C[C@H]1CC[C@H]2[C@@H]3CCc4cc(O)c(CC)cc4[C@H]3CC[C@]12C | – | – | – | – | – | – |

| GI50 (DU-145) [nM] | GI50 (MCF7) [nM] | GI50 (HCT-116) [nM] | GI50 (OVCAR-3) [nM] | GI50 (MDA-MB-231) [nM] | Structure (SMILES) | GI50 (HOP-62) [nM] | GI50 (SF-539) [nM] | GI50 (UACC-62) [nM] | GI50 (SN12C) [nM] | GI50 [1] [nM] | also measured |
| --- | --- | --- | --- | --- | --- | --- | --- | --- | --- | --- | --- |
| 3400 | – | 2700 | 4070 | – | CCc1cc2c(cc1OS(N)(=O)=O)CC[C@@H]1[C@@H]2CC[C@]2(C)[C@@H](CCOC)CC[C@@H]12 | 4900 | 5010 | 2340 | 4680 | 4570 | – |
| – | 31100 | – | – | – | CCOC(=O)/C=C1/CC[C@H]2[C@@H]3CCc4cc(O)c(CC)cc4[C@H]3CC[C@]12C | – | – | – | – | – | – |
| 300 | – | – | – | 390 | COc1cc2c(cc1O)CC[C@@H]1[C@@H]2CC[C@]2(C)[C@@H](C(C)=O)CC[C@@H]12 | – | – | – | – | – | – |
| – | 1850 | – | – | – | CCOC(=O)/C=C1\CC[C@H]2[C@@H]3CCc4cc(OS(N)(=O)=O)c(CC)cc4[C@H]3CC[C@]12C | – | – | – | – | – | – |
| 2400 | – | – | – | – | COc1cc2c(cc1O)CC[C@@H]1[C@@H]2CC[C@]2(C)[C@@H](CC(C)=O)CC[C@@H]12 | – | – | – | – | – | – |
| – | 10000 | 270 | 230 | – | CCc1cc2c(cc1OS(N)(=O)=O)CC[C@@H]1[C@@H]2CC[C@]2(C)/C(=C/CO)CC[C@@H]12 | 420 | 220 | 470 | 580 | 490 | – |
| 160 | 320 | – | – | 180 | CCc1cc2c(cc1OS(N)(=O)=O)CC[C@@H]1[C@@H]2CC[C@]2(C)[C@@H](CC(C)=O)CC[C@@H]12 | – | – | – | – | – | – |
| 3400 | – | – | – | – | CCc1cc2c(cc1O)CC[C@@H]1[C@@H]2CC[C@]2(C)[C@@H](CCF)CC[C@@H]12 | – | – | – | – | – | – |
| – | > 10000 | – | – | – | CCc1cc2c(cc1O)CC[C@@H]1[C@@H]2CC[C@]2(C)/C(=C/COC)CC[C@@H]12 | – | – | – | – | – | – |
| 46 | – | – | – | 48 | COc1cc2c(cc1OS(N)(=O)=O)CC[C@@H]1[C@@H]2CC[C@]2(C)[C@@H](C(C)=O)CC[C@@H]12 | – | – | – | – | – | – |
| – | 24800 | – | – | – | CCc1cc2c(cc1O)CC[C@@H]1[C@@H]2CC[C@]2(C)[C@@H](CCOC)CC[C@@H]12 | – | – | – | – | – | – |
| 18900 | 5790 | – | – | – | CCc1cc2c(cc1O)CC[C@@H]1[C@@H]2CC[C@]2(C)[C@@H](CC(C)=O)CC[C@@H]12 | – | – | – | – | – | – |
| – | 5640 | – | – | – | CCc1cc2c(cc1OS(N)(=O)=O)CC[C@@H]1[C@@H]2CC[C@]2(C)[C@@H](CCOS(N)(=O)=O)CC[C@@H]12 | – | – | – | – | – | – |
| 62 | 26 | < 10 | < 10 | 19 | CCc1cc2c(cc1OS(N)(=O)=O)CC[C@@H]1[C@@H]2CC[C@]2(C)[C@@H](C(C)=O)CC[C@@H]12 | < 10 | < 10 | < 10 | < 10 | 15 | Activity (Mus musculus [2]): Active; Activity (Mus musculus [3]): Active |
| – | < 500 | 270 | 11500 | – | CCc1cc2c(cc1OS(N)(=O)=O)CC[C@@H]1[C@@H]2CC[C@]2(C)[C@@H](CCO)CC[C@@H]12 | 250 | 350 | 2890 | 2450 | 1730 | – |
| – | 30600 | – | – | – | CCOC(=O)/C=C1\CC[C@H]2[C@@H]3CCc4cc(O)c(CC)cc4[C@H]3CC[C@]12C | – | – | – | – | – | – |
| 290 | – | 38 | 19 | 430 | CCc1cc2c(cc1OS(N)(=O)=O)CC[C@@H]1[C@@H]2CC[C@]2(C)[C@@H](COS(N)(=O)=O)CC[C@@H]12 | 61 | 56 | 22 | 309 | 85 | – |

| Structure (SMILES) | GI50 (DU-145) [nM] | GI50 (MCF7) [nM] | GI50 (HCT-116) [nM] | GI50 (OVCAR-3) [nM] | GI50 (MDA-MB-231) [nM] | GI50 (HOP-62) [nM] | GI50 (SF-539) [nM] | GI50 (UACC-62) [nM] | GI50 (SN12C) [nM] | GI50 [1] [nM] | also measured |
| --- | --- | --- | --- | --- | --- | --- | --- | --- | --- | --- | --- |
| CCc1cc2c(cc1OS(N)(=O)=O)CC[C@@H]1[C@@H]2CC[C@]2(C)[C@@H](CO)CC[C@@H]12 | 100 | – | < 10 | < 10 | 110 | < 10 | < 10 | < 10 | < 10 | 18 | MTD [4]: 400 mg/kg |
